The source of these data is the RNAGym collection of RNA variant scans (doi:10.1126/science.aae0568).

This sample holds only a part of the variants without activity. Some results are limits rather than exact numbers.

Sequences and labels used below:
B1: tRNA (parent)
chain: GUUCCGUUGGCGUAAUGGUAACGCGUCUCCCUCCUAAGGAGAAGACUGCGGGUUCGAGUCCCGUACGGAACG

In the series the parent is B1. The series is described as follows: yeast fitness relative to wild type (ratio to wild type); higher = fitter; tRNA-Arg(CCU), competitive growth, 37 C, YPD. In a few lines:
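For this measurement, the tRNA-Arg(CCU) gene was varied by chemical synthesis at a 3% per-site mutation rate across 69 sites, and each variant was placed at the native genomic locus in Saccharomyces cerevisiae. The pooled strains went through a 24-hour competition in YPD at 37°C in six parallel replicates, with amplicons from start and end populations read by 100-nucleotide paired-end sequencing. Darwinian fitness relative to wild type followed from the change in each genotype's frequency. Genotypes needed ≥ 100 starting reads, and estimates < 0.5 were set to 0.5.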
In the case of G17C A70U, the yeast fitness is 0.713.

Regarding G17C A70G, the yeast fitness worked out at 0.616.

As to G17C G23C A43U C49A C66U A70U, the yeast fitness came to 0.603.

Regarding G17C G51A G63C A69U, the yeast fitness was at most 0.5.

As for G17A U32C A40G, the yeast fitness was determined as 0.573.

As for G17C G25A U32A A43G A57U, the yeast fitness was found to be 0.546.

For the variant G17C C22U C49G, the yeast fitness was at most 0.5.

For the variant G17C C24A U47A, the yeast fitness is at most 0.5.

As for G18A A57U G58C, the yeast fitness was at most 0.5.

Turning to G17C U35A, the yeast fitness is at most 0.5.

In the case of G17A C22U U28C U54G A57C, the yeast fitness is at most 0.5.

For G17A C22U U28C U54G A57C C62U, the yeast fitness was determined as 0.535.

As for G18A A43C C66G, the yeast fitness turned out to be 0.505.

As for G18A C33U A57G, the yeast fitness is at most 0.5.

On to G17A C62A, for which the yeast fitness was found to be 0.558.

G17A C62U: the yeast fitness amounted to 0.736.

Regarding G17A C29G U59G C61G C62U, the yeast fitness is at most 0.5.

G17C C29G A65C: the yeast fitness was determined as 0.629.

G17C U28C C55A C60A: the yeast fitness is at most 0.5.

With G17A C31G G48A, the yeast fitness is at most 0.5.

In the case of G17C A40G G41A G56C, the yeast fitness was at most 0.5.

For the variant G17C A37G G56C, the yeast fitness is at most 0.5.

Turning to G17A C29G U47A G51A, the yeast fitness is at most 0.5.

Turning to G17A U19A C24U G25C, the yeast fitness was at most 0.5.

Regarding G18A A20G U26G G50C G63C, the yeast fitness is at most 0.5.

G17C G39C G63A: the yeast fitness was at most 0.5.

For G17C U19C C24A U32C, the yeast fitness was at most 0.5.

In the case of G17U U35C A37U A57C, the yeast fitness was at most 0.5.

For the variant G17C U32A C46A, the yeast fitness came to 0.582.

On to G17A G18A A42C C55U, for which the yeast fitness came to 0.508.

With G17A G25C A65C, the yeast fitness is 0.611.

For G17C A57G, the yeast fitness was 0.68.

On to G17A U26G C29G C62U A70G, for which the yeast fitness is at most 0.5.

In the case of G17A C34A C49U G52U, the yeast fitness was at most 0.5.

As for G17C A20C C49U G52A C61A C62G, the yeast fitness was at most 0.5.

As to G18A A45C C55U C61G, the yeast fitness was at most 0.5.

Turning to G17C C30G A57C C61G, the yeast fitness turned out to be 0.613.

Take G17C C27G C29A: the yeast fitness is at most 0.5.

In the case of G17C A43U, the yeast fitness was found to be 0.589.

As for G17A G25A, the yeast fitness was 0.886.

Consider G17A C27G C61U, for which the yeast fitness was at most 0.5.

On to G17A C61U C66U, for which the yeast fitness came to 0.599.

Take G17A C22U C27A C30G C66G: the yeast fitness was at most 0.5.

Take G17C C30G C60G G63A A65U C66U: the yeast fitness stood at 0.549.

For the variant G17C C33U A37C, the yeast fitness is at most 0.5.

As to G17C A37G C55U, the yeast fitness is at most 0.5.

Consider G17A C24G C33G C60U, for which the yeast fitness was at most 0.5.

For G18A C31U G41A, the yeast fitness was 0.647.

For G17A C29U, the yeast fitness was found to be 0.832.

G17C A20C G52C: the yeast fitness is at most 0.5.

On to G18A C31G A70U, for which the yeast fitness is 0.687.

Consider G17A C60G C61G, for which the yeast fitness is at most 0.5.

For G18A C27A, the yeast fitness came out at 0.726.

For the variant G17A U26C, the yeast fitness was 0.784.

Regarding G17C C22G, the yeast fitness is 0.619.

With G17A G56C G58C G68A, the yeast fitness was at most 0.5.

On to G17C G39A G52A, for which the yeast fitness is at most 0.5.

Regarding G17C C22G C30U G41C C46U, the yeast fitness amounted to 0.708.

In the case of G18A A70U, the yeast fitness was 0.956.

As for G17A C30U A42C, the yeast fitness was at most 0.5.

Regarding G17C U28A C30A C31A, the yeast fitness amounted to 0.623.

Consider G17A U19C, for which the yeast fitness is 0.95.

Regarding G17A G50C, the yeast fitness worked out at 0.647.

With G17C C22A U32C, the yeast fitness amounted to 0.553.

Take G17C A21G U59G A65C: the yeast fitness is at most 0.5.

Turning to G18A C30G G38C, the yeast fitness was found to be 0.529.

Turning to G17A U47C A57G A69U, the yeast fitness is at most 0.5.

For the variant G17C C27U U53G, the yeast fitness is at most 0.5.

G17C G25C G50A U59C G68A: the yeast fitness is at most 0.5.

Consider G17C G52C U64A, for which the yeast fitness was at most 0.5.

Regarding G17C C24A A45C, the yeast fitness is 0.508.

Take G17C A42C C55U: the yeast fitness is at most 0.5.

Turning to G18A C34U A36G, the yeast fitness was 0.525.

For G17A C33U A43U A57G G67U, the yeast fitness was at most 0.5.

For the variant G17C A36G C66U A69C, the yeast fitness was found to be 0.803.

On to G17C C34A A42U A43C, for which the yeast fitness is at most 0.5.

G17C G25C C30U A65C: the yeast fitness is at most 0.5.

On to G17A C30G C61G, for which the yeast fitness was at most 0.5.

With G17A C31U, the yeast fitness was 0.74.

For the variant G18A C30G G41C, the yeast fitness is at most 0.5.

Turning to G18A C22A A37C G41C C55G U64A, the yeast fitness was at most 0.5.

Regarding G18A A36U, the yeast fitness came to 0.66.

Consider G18A C29U C30U A57G, for which the yeast fitness is at most 0.5.

As for G18A A20G U35C G58A C60G, the yeast fitness was determined as 0.558.

As to G18A C24A, the yeast fitness was found to be 0.564.

G18A C31G G41A G52C C60U C62G C66G: the yeast fitness is at most 0.5.

Take G18A A37G C61U: the yeast fitness was at most 0.5.

As to G17U C29G, the yeast fitness stood at 0.544.

Take G18A A20U C22U U28A C33U G44C: the yeast fitness stood at 0.524.

For G17C G23C, the yeast fitness worked out at 0.517.

For the variant G17C C22A U28C A40G A45C C66G A69U, the yeast fitness is at most 0.5.

As for G18A A43U, the yeast fitness came to 0.637.

Regarding G17A C33G A40U A45G A65G, the yeast fitness is at most 0.5.

As for G17C A42C C61A, the yeast fitness is at most 0.5.

On to G17A C62U A69U, for which the yeast fitness stood at 0.587.

In the case of G17C G18C C30G U53A U64G, the yeast fitness was at most 0.5.

As to G17C U19C A40G U47G, the yeast fitness is at most 0.5.

In the case of G17C U19A C24G U26A C34U, the yeast fitness was at most 0.5.

G17C A36G C49U C66U A69C: the yeast fitness worked out at 0.598.

Turning to G17C C66U, the yeast fitness was determined as 0.705.

As to G17A C60G, the yeast fitness amounted to 0.586.

For the variant G18A A42C A69U, the yeast fitness came to 0.542.

As for G17C C27U G67C, the yeast fitness is at most 0.5.

On to G17A C66A, for which the yeast fitness is 0.647.

On to G17A C22U U59A, for which the yeast fitness was at most 0.5.

On to G17C G23A G25C C29G A36U G39A C46U C55U, for which the yeast fitness was at most 0.5.

Take G17C A21C U28C C60A A65G: the yeast fitness is at most 0.5.

With G17C A20U A42U G67A, the yeast fitness was at most 0.5.

Take G17C C24U A36G: the yeast fitness came to 0.607.

For the variant G18A A21C C30U C34A, the yeast fitness was at most 0.5.

As for G17U A40U A42U C49G G51A C66A G68C, the yeast fitness turned out to be 0.536.

As for G18A A21U U32A G56A, the yeast fitness turned out to be 0.561.

For G18A C31A G56C A69C, the yeast fitness was at most 0.5.

For G17A C30G, the yeast fitness came to 0.604.

Regarding G17C C24G G63C, the yeast fitness is at most 0.5.

On to G17C U19A C49G, for which the yeast fitness turned out to be 0.517.

With G17C G18C A20G C30A G50A A69C, the yeast fitness was at most 0.5.

In the case of G17A C31A U32A, the yeast fitness amounted to 0.62.

Consider G17C G58C, for which the yeast fitness stood at 0.528.

G17C G67C: the yeast fitness was 0.723.

Consider G17C G25C U26A C29G A36U G39A C46U C55U, for which the yeast fitness is at most 0.5.

On to G17C A69U, for which the yeast fitness turned out to be 0.624.

As to G17C A69C, the yeast fitness was determined as 0.658.

With G18A C31A, the yeast fitness stood at 0.554.

G17C C24G U28A C30U C49U A65U A69C: the yeast fitness was at most 0.5.

Regarding G17C C33U, the yeast fitness came to 0.556.

Regarding G17A U28A A37G, the yeast fitness is at most 0.5.

G18A C22G C27G C49U G58A: the yeast fitness stood at 0.608.

With G18A C31G C34A U47C, the yeast fitness is at most 0.5.

Take G17C G25C: the yeast fitness turned out to be 0.658.

As for G17A G56A C66U, the yeast fitness was 0.678.

In the case of G17C A37C A40C C61U G68A, the yeast fitness is at most 0.5.

As for G17A C31U G52A, the yeast fitness was at most 0.5.

Take G17C A45U A65C: the yeast fitness was at most 0.5.

Turning to G17C G18C, the yeast fitness stood at 0.576.

For the variant G17C G18C U19G C24G, the yeast fitness is at most 0.5.

As for G17A U32C A40G A70G, the yeast fitness was at most 0.5.

G17A C30A A57U G58A: the yeast fitness was at most 0.5.

G17C C22A C31G C55G A70U: the yeast fitness was determined as 0.527.

Take G17A C31G C49G: the yeast fitness was at most 0.5.

G17A C31U A70C: the yeast fitness came to 0.658.

As to G17A G48C C62A, the yeast fitness stood at 0.549.

In the case of G17C A37U A42U C49G G51A C61U, the yeast fitness was at most 0.5.

As to G17C C27U C61A, the yeast fitness turned out to be 0.537.

Turning to G17A C55U C62U, the yeast fitness was at most 0.5.

Take G18A C30U U47G: the yeast fitness was at most 0.5.

In the case of G18A C27U C31A, the yeast fitness is at most 0.5.

In the case of G17A U28G A42G G68U, the yeast fitness is at most 0.5.

Regarding G17A U64C, the yeast fitness was 0.878.

Take G17C U47G C66U G67A A69U: the yeast fitness was at most 0.5.

On to G17C A43U G48A C66G, for which the yeast fitness was at most 0.5.

Consider G18A A42C G48A C60A, for which the yeast fitness is at most 0.5.

Turning to G17C G63C, the yeast fitness is at most 0.5.

As to G17C U19A A36C A37U C60G G67C, the yeast fitness was at most 0.5.

Turning to G17C C22A C31G C55G G68A, the yeast fitness was 0.587.

As to G18A C24U U47G, the yeast fitness is at most 0.5.

Consider G17A G41C A43G G58C, for which the yeast fitness is at most 0.5.

As for G17C C33A C55A, the yeast fitness amounted to 0.672.

Turning to G17C U32A C46A A69U, the yeast fitness is at most 0.5.

As for G17C A42C, the yeast fitness came to 0.618.

With G17A C61A G63A G67A, the yeast fitness was found to be 0.542.

For G17C C49U G63C, the yeast fitness was at most 0.5.

As for G17A C24A C49U, the yeast fitness is at most 0.5.

For G17C C30G C55G A70G, the yeast fitness is at most 0.5.

For G17A C22U U28C A65U, the yeast fitness is at most 0.5.

In the case of G18A C24G G38C, the yeast fitness came out at 0.724.

Consider G18A C29U C31A C66U, for which the yeast fitness was at most 0.5.
